Data from ChEMBL document CHEMBL2029337, “Synthesis and antimicrobial activities of structurally novel S,S'-bis(heterosubstituted) disulfides” (Bioorg Med Chem Lett, 2012).
≈ marks a conversion by molar mass, not a printed value. Calls of active or inactive are those of the source. The calls are words filed in the database; no cut-off is given here.

How the values were obtained:
Staphylococcus aureus [1] = assay: Antibacterial activity against methicillin-resistant Staphylococcus aureus ATCC 43300 assessed as growth inhibition at 1 mg after 24 hrs by agar-diffusion assay; format: functional, organism-based
Outline: (§1)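 Kirby-Bauer well diffusion on an MRSA lawn (0.5 McFarland suspension swabbed onto tryptic soy agar). Four test agents sat in wells equidistant from a centre well holding 1 mg of additive in DMSO; a DMSO-only centre well served as vehicle control. After overnight incubation at 37 °C, the inhibition zones were examined for size or shape change.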

[2] = Antibacterial activity against Francisella tularensis subspecies holarctica LVS after 48 hrs by broth dilution method; format: functional, Francisella tularensis subsp. holarctica LVS
Escherichia coli = assay: Antibacterial activity against Escherichia coli K-12 […] by agar dilution method; format: functional, organism-based
Staphylococcus aureus [3] = assay: Antibacterial activity against methicillin-resistant Staphylococcus aureus ATCC 43300 assessed as reduction in bacterial counts at 2 ug/mL after overnight incubation by […] (reference value: 4.02 x 10^8 cfu/mL); format: functional
Staphylococcus aureus [4] = assay: Antibacterial activity against methicillin-resistant Staphylococcus aureus ATCC 43300 assessed as growth inhibition at 50 ug after 24 hrs by agar-diffusion assay in presence of glycine; format: functional, organism-based; outline: as §1
Staphylococcus aureus [5] = assay: Antibacterial activity against methicillin-susceptible Staphylococcus aureus ATCC 25923 […] by agar dilution method; format: functional
Staphylococcus aureus [6] = assay: Antibacterial activity against methicillin-resistant Staphylococcus aureus ATCC 43300 […] by agar dilution method; format: functional
Staphylococcus aureus [7] = assay: Antibacterial activity against methicillin-susceptible Staphylococcus aureus ATCC 25923 assessed as reduction in bacterial counts at 4 ug/mL after overnight incubation […] (reference value: 7.60 x 10^8 cfu/mL); format: functional
Outline: (§2)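 Viability count assay against S. aureus ATCC 25923. All tubes started at 10⁵ cfu/mL, and viable bacteria were counted before and after incubation with disulfide at the line's concentration. Tubes without disulfide served as the growth reference. Performed in triplicate.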

Staphylococcus aureus [8] = assay: Antibacterial activity against methicillin-resistant Staphylococcus aureus ATCC 43300 assessed as growth inhibition at 50 ug after 24 hrs by agar-diffusion assay in presence of PPh3; format: functional, organism-based; outline: as §1
Staphylococcus aureus [9] = assay: Antibacterial activity against methicillin-resistant Staphylococcus aureus ATCC 43300 assessed as growth inhibition at 50 ug after 24 hrs by agar-diffusion assay in presence of cystine; format: functional, organism-based
Staphylococcus aureus [10] = assay: Antibacterial activity against methicillin-resistant Staphylococcus aureus ATCC 43300 assessed as growth inhibition at 50 ug after 24 hrs by agar-diffusion assay in presence of valine; format: functional, organism-based; outline: as §1
Candida albicans = assay: Antifungal activity against Candida albicans assessed as reduction in viability by trypan blue staining; format: functional
Outline: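 C. albicans was exposed in YNB to a 1, 0.5, 0.25 and 0.125 series, following the NCCLS fungal protocol. Non-viable cells were stained with trypan blue and counted in a cell-counting chamber under a microscope at 40X. Controls were untreated cells in YNB and cells heat-killed in PBS (boiled 5 min).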

Staphylococcus aureus [11] = assay: Antibacterial activity against methicillin-resistant Staphylococcus aureus ATCC 43300 assessed as growth inhibition at 50 ug after 24 hrs by agar-diffusion assay in presence of iPrSSiPr; format: functional, organism-based; outline: as §1
Staphylococcus aureus [12] = assay: Membrane disrupting activity in methicillin-resistant Staphylococcus aureus ATCC 43300 by scanning electron microscopy; format: functional, organism-based
Outline: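 Scanning electron microscopy of MRSA cells before and after disulfide treatment during Kirby-Bauer agar diffusion experiments, assessing external cell morphology and cell-wall integrity.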

[13] = Cytotoxicity against bovine primary aortic endothelial cells at 20 ug/mL after 48 hrs by MTT assay; format: cell-based, Bos taurus; conditions: cattle, endothelial cell
Outline: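 Primary bovine aortic endothelial cells were kept in EBM-2 with 10% FBS and penicillin/streptomycin at 37 °C under 5% CO₂. Cells were trypsinized, counted and plated in 96-well dishes, then treated for 48 h. MTT was added and formazan dissolved in DMSO; absorbance was read at 540 nm with 660 nm background. Viability is expressed as percent of untreated control.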

Staphylococcus aureus [14] = assay: Antibacterial activity against methicillin-resistant Staphylococcus aureus ATCC 43300 assessed as growth inhibition at 50 ug after 24 hrs by agar-diffusion assay in presence of CoA; format: functional, organism-based; outline: as §1
Staphylococcus aureus [15] = assay: Antibacterial activity against methicillin-resistant Staphylococcus aureus ATCC 43300 assessed as growth inhibition at 50 ug after 24 hrs by agar-diffusion assay in presence of lysine; format: functional, organism-based; outline: as §1
Staphylococcus aureus [16] = assay: Antibacterial activity against methicillin-susceptible Staphylococcus aureus ATCC 25923 assessed as reduction in bacterial counts at 2 ug/mL after overnight incubation […] (reference value: 7.60 x 10^8 cfu/mL); format: functional; outline: as §2
Bartonella sp. = assay: Antibacterial activity against Bartonella ssp. […] by agar dilution method; format: functional
Staphylococcus aureus [17] = assay: Antibacterial activity against methicillin-resistant Staphylococcus aureus ATCC 43300 assessed as growth inhibition at 50 ug after 24 hrs by agar-diffusion assay in presence of GSH; format: functional, organism-based; outline: as §1
Staphylococcus aureus [18] = assay: Antibacterial activity against methicillin-resistant Staphylococcus aureus ATCC 43300 assessed as reduction in bacterial counts at 4 ug/mL after overnight incubation by […] (reference value: 4.02 x 10^8 cfu/mL); format: functional

CC(C)OSSOC(C)C
growth inhibition (GI) (Staphylococcus aureus [1]): Active | MIC [2]: 4 µg/mL (≈ 21.9 µM) | Activity (Escherichia coli): inactive | Activity (Staphylococcus aureus [3]): >1.2 ×10⁶ CFU/ml | growth inhibition (GI) (Staphylococcus aureus [4]): Active | MIC (Staphylococcus aureus [5]): 1 µg/mL (≈ 5.49 µM) | MIC (Staphylococcus aureus [6]): 0.5 µg/mL (≈ 2.74 µM) | Activity (Staphylococcus aureus [7]): 2.04 ×10³ CFU/ml | growth inhibition (GI) (Staphylococcus aureus [8]): Active | growth inhibition (GI) (Staphylococcus aureus [9]): inactive | growth inhibition (GI) (Staphylococcus aureus [10]): Active | MIC (Candida albicans): 0.5 µg/mL (≈ 2.74 µM) | growth inhibition (GI) (Staphylococcus aureus [11]): Active | Activity (Staphylococcus aureus [12]): inactive | Activity [13]: Non-toxic | growth inhibition (GI) (Staphylococcus aureus [14]): inactive | growth inhibition (GI) (Staphylococcus aureus [15]): Active | Activity (Staphylococcus aureus [16]): 3.86 ×10⁴ CFU/ml | Activity (Bartonella sp.): inactive | growth inhibition (GI) (Staphylococcus aureus [17]): inactive | Activity (Staphylococcus aureus [18]): 2.88 ×10³ CFU/ml
